{"source": "paper PMC9473745", "about": "(Cell chemical biology, 2021)", "key": {"[1]": {"target": "USP7 catalytic domain (Homo sapiens, UniProt Q93009)", "sequence (Q93009 208-560)": "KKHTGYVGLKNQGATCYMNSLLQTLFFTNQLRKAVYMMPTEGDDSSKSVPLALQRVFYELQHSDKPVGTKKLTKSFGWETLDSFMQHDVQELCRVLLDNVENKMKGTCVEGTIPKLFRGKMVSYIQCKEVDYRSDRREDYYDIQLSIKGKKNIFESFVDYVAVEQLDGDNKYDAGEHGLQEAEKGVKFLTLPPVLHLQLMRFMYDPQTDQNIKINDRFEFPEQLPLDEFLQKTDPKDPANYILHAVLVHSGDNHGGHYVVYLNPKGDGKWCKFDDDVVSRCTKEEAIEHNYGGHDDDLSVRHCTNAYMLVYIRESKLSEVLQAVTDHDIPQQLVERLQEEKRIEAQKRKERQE", "assay": "Ubiquitin rhodamine 110 kinetic assay, USP7 catalytic domain", "format": "biochemical", "procedure,_shortened": "(§1)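 Human DUB constructs, each N-terminally 6xHis-tagged and expressed in E. coli BL21(DE3): USP7 full length (AA 1–1102), USP7 catalytic domain (AA 208–560), USP8 catalytic domain (AA 743–1110) and USP30 catalytic domain (AA 65–517). Ub-Rho110 was then added and fluorescence (ex 485/em 535 nm) read each minute over 30 min. Initial rates were normalized to no-compound wells and fitted (variable slope) for IC50; each run at least twice, SEM.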"}, "[2]": {"test_system": "full-length USP7", "assay": "Kinetic Ub-Rho assay, full-length USP7", "format": "biochemical, human", "conditions": "dose-response", "procedure,_shortened": "as §1"}, "[3]": {"test_system": "USP7", "assay": "Ub-Rho endpoint screen of spiro indolinone expansion set, USP7", "format": "biochemical, human", "conditions": "8-point dose-response in triplicate", "procedure,_shortened": "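Enzyme and acoustically dispensed test compound were incubated 1 h; DMSO-only wells served as neutral control. Ub-Rho110 was then added and the reaction run 10 min at room temperature without a quench. Fluorescence was read at ex 485/em 535 nm.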"}, "[4]": {"test_system": "USP8", "assay": "Ub-Rho endpoint screen of spiro indolinone expansion set, USP8", "format": "biochemical, human", "conditions": "8-point dose-response in triplicate", "procedure,_shortened": "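Enzyme and test compound were incubated 10 min; DMSO wells served as control. Ub-Rho110 was then added and the reaction run 30 min–3 h at room temperature depending on DUB. Stopped with assay buffer plus 0.2% TFA and read at ex 485/em 535 nm.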"}, "[5]": {"target": "T1, USP28 catalytic domain (Homo sapiens, UniProt Q96RU2)", "T1 sequence (Q96RU2 149-703)": "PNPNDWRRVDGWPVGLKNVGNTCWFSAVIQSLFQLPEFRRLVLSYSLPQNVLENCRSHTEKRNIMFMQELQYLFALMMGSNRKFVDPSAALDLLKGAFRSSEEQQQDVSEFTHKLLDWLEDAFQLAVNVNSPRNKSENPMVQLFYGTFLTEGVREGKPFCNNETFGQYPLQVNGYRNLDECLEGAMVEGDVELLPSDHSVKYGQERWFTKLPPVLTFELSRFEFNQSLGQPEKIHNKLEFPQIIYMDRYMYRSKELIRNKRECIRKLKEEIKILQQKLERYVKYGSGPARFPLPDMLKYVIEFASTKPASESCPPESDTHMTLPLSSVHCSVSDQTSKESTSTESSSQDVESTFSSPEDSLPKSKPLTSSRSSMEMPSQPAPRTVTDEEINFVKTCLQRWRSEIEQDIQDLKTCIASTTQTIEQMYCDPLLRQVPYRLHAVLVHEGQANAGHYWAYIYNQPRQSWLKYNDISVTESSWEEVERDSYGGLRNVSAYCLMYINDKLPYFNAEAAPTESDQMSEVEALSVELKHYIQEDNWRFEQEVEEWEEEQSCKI", "assay": "Ubiquitin rhodamine 110 kinetic assay, USP28", "format": "biochemical", "conditions": "for potency relative to AZ1: USP28 IC50 compared with AZ1"}, "[6]": {"test_system": "USP28 in HEK293T lysates", "assay": "Quantitative activity-based protein profiling", "format": "binding, human", "conditions": "HEK293T lysate, 250 μM compound, Ub-PA/Ub-VME probes", "procedure,_shortened": "(§2)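 HEK293T cells were lysed in NP-40/glycerol/TCEP buffer with protease and phosphatase inhibitors, and lysate was diluted to 10 mg/mL. Lysate was incubated with 250 μM test compound or DMSO for 30 min at room temperature, with a selective USP7 inhibitor as positive control. Biotin-Ub-PA and biotin-Ub-VME (1 μM each) were added for 15 min. Labelled proteins were captured on streptavidin, trypsin-digested on bead and TMT-labelled. Quantified by multidimensional LC-MS using reporter-ion protein-level values.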"}, "[7]": {"test_system": "USP28 in HEK293T cellular lysate", "assay": "Competitive ABPP with western blot readout for USP28", "format": "binding, human", "conditions": "1 hour pre-treatment, dose-response", "procedure,_shortened": "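Lysate was pre-incubated with compound or DMSO for 1 h at RT. It was then labeled with 1:1 Ub-PA/Ub-VME (2 μM final) for 30 min at RT with shaking. Samples were denatured at 95°C, run on SDS-PAGE, and immunoblotted with anti-USP28 rabbit monoclonal.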"}, "[8]": {"target": "T2, USP30 catalytic domain (Homo sapiens, UniProt Q70CQ3)", "T2 sequence (Q70CQ3 65-517)": "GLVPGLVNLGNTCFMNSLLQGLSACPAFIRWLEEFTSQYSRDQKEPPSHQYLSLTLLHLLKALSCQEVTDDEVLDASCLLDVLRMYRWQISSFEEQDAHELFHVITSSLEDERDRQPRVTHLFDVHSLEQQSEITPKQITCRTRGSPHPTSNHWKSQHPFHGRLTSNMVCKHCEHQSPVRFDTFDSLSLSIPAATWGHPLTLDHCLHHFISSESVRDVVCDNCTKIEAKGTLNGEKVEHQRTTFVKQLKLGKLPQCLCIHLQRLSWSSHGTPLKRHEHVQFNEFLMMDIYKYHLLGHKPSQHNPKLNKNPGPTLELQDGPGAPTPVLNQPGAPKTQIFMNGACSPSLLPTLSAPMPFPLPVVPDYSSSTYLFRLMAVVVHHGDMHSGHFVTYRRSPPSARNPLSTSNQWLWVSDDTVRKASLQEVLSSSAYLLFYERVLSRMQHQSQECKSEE", "assay": "Ubiquitin rhodamine 110 kinetic assay, USP30", "format": "biochemical", "procedure,_shortened": "as §1"}, "[9]": {"test_system": "native USP25 in HEK293T lysates", "assay": "Quantitative activity-based protein profiling", "format": "binding, human", "conditions": "HEK293T lysate, 250 μM compound, Ub-PA/Ub-VME probes", "procedure,_shortened": "as §2"}, "[10]": {"test_system": "other DUBs detected in cell lysate", "assay": "Quantitative activity-based protein profiling", "format": "binding, human", "conditions": "HEK293T lysate, 250 μM compound, Ub-PA/Ub-VME probes", "procedure,_shortened": "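Aliquots were treated with 250 μM compound or DMSO for 30 min at RT, then processed to peptides. Peptides were TFA-acidified, C18-desalted, and TMT-labeled for 1 h at RT. Peptides were mapped to unique genes, and reporter ions were aggregated into protein-level values.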"}, "[11]": {"target": "T3, USP8 catalytic domain (Homo sapiens, UniProt P40818)", "T3 sequence (P40818 743-1110)": "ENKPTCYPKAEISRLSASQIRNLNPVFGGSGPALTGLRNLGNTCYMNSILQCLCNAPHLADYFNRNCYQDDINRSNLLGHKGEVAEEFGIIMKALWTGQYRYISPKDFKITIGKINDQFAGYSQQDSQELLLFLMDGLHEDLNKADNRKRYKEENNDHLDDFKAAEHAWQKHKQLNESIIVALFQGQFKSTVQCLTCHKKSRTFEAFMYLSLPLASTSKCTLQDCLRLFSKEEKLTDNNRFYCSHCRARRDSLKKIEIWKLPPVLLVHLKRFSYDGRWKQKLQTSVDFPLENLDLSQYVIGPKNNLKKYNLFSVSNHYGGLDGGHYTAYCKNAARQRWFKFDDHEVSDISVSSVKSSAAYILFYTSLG", "assay": "Ubiquitin rhodamine 110 kinetic assay, USP8", "format": "biochemical", "conditions": "kinetic Ub-Rho assay", "procedure,_shortened": "as §1"}, "[12]": {"target": "USP10 catalytic domain (Homo sapiens, UniProt Q14694)", "sequence (Q14694 376-798)": "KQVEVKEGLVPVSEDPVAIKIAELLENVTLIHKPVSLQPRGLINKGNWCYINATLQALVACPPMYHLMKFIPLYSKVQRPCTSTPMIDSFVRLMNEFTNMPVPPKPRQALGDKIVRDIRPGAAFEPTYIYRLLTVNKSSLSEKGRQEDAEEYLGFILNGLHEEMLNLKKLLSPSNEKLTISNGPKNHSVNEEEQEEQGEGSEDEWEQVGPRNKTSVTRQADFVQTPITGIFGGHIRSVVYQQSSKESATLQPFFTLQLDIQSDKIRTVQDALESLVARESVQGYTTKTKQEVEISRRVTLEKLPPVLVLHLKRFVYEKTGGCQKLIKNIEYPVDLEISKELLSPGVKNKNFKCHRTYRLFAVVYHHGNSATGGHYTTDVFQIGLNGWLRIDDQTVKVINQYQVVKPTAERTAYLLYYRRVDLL", "assay": "Ubiquitin rhodamine 110 kinetic assay, USP10", "format": "biochemical", "conditions": "read-out: IC50 ± SEM, kinetic Ub-Rho assay, 12-point dose-response, mean ± SEM (n)", "procedure,_shortened": "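Enzyme was the human USP10 catalytic domain (aa 376–798), N-6xHis, E. coli-expressed, purified by Ni-NTA and Superdex 200. Fluorescence (ex 485/em 535 nm) was read every minute for 30 min. Initial rates were normalized to no-compound control and fitted with a variable-slope model; runs ≥2, SEM.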"}, "[13]": {"test_system": "USP8", "assay": "Ubiquitin-AMC kinetic assay, USP8", "format": "biochemical, human", "conditions": "dose-response", "procedure,_shortened": "(§3)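 Same kinetic protocol as the Ub-Rho110 assay, with Ub-AMC as substrate. His-tagged catalytic domains were used: USP8 (AA 743–1110) and USP10 (AA 376–798). Read at ex 345/em 445 nm each minute over 30 min. IC50 came from initial rates normalized to no-compound wells and was compared with the Ub-Rho110 value.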"}, "[14]": {"test_system": "USP10", "assay": "Ubiquitin-AMC kinetic assay, USP10", "format": "biochemical, human", "conditions": "dose-response", "procedure,_shortened": "as §3"}, "[15]": {"conditions": "IC50 ± SEM, USP28, catalytic domain of the human protein, kinetic Ub-Rho assay, mean ± SEM (n)"}}, "note": "“Also recorded” adds a separate entry of the source. Like-named read-outs stand apart in the source and are kept apart here."}
{"smiles": "Cc1nn(-c2ccccc2)c2c1C1(C(=O)Nc3ccccc31)N1C(=N2)Sc2ccccc21", "note": "(centres unmarked) [AV-9606–27, 3-methyl-1-phenyl-1H-spiro[benzo[4,5]thiazolo[3,2-a]pyrazolo[3,4-d]pyrimidine-4,3’-indolin]-2’-one]", "values": [{"measurement": "IC50", "setting": "[1]; read-out: IC50 ± SEM, USP7, kinetic Ub-Rho assay, 12-point dose-response, mean ± SEM (n)", "value": "4680 ± 1050", "unit": "nM"}]}
{"smiles": "CC(C)c1[nH]nc2c1C1(C(=O)Nc3ccccc31)C(C#N)=C(N)O2", "note": "(centres unmarked) [AV-9606–41, 6’-amino-3’-isopropyl-2-oxo-2’H-spiro[indoline-3,4’-pyrano[2,3-c]pyrazole]-5’-carbonitrile]", "values": [{"measurement": "IC50", "setting": "[1]", "value": "3830 ± 1600", "unit": "nM"}, {"measurement": "inhibition of full-length USP7", "setting": "[2]", "value": "no inhibition of full-length protein; also recorded: no activity against a full-length protein"}, {"measurement": "activity against USP7 in expansion set screen", "setting": "[3]", "value": "active against USP7"}, {"measurement": "activity against USP8 in expansion set screen", "setting": "[4]", "value": "inactive against USP8"}]}
{"smiles": "O=C1c2ccccc2NC2(C(=O)Nc3ccc(Br)cc32)N1c1ccccc1", "note": "(centres unmarked) [AV-9606–99, 5-bromo-3’-phenyl-1’H-spiro[indoline-3,2’-quinazoline]-2,4’(3’H)-dione]", "values": [{"measurement": "IC50", "setting": "[5]; [15]", "value": "4330 ± 1080", "unit": "nM"}]}
{"smiles": "Cc1ccc(S(=O)(=O)N(C)C)cc1NC(=O)Cc1ccc(Cl)c(Cl)c1", "note": "[AV-9606–129, 2-(3,4-dichlorophenyl)-N-(5-(N,N-dimethylsulfamoyl)-2-methylphenyl)acetamide]", "values": [{"measurement": "IC50", "setting": "[5]; [15]", "value": "402 ± 197", "unit": "nM"}]}
{"smiles": "O=c1ccc(-c2noc(Cc3ccc(Cl)c(Cl)c3)n2)c[nH]1", "note": "[AV-9606–180, 5-(5-(3,4-dichlorobenzyl)-1,2,4-oxadiazol-3-yl)pyridin-2(1H)-one]", "values": [{"measurement": "IC50", "setting": "[5]; IC50, USP28", "value": "≤ 100", "unit": "nM"}, {"measurement": "potency relative to AZ1", "setting": "[5]", "value": "approximately 10 fold"}, {"measurement": "blockage of probe labeling of USP28", "setting": "[6]", "value": "strong inhibition of USP28"}, {"measurement": "blockage of USP28 labeling by covalent probe (western blot)", "setting": "[7]", "value": "good dose-dependent inhibition and prevention of probe labeling"}]}
{"smiles": "CC(C)NS(=O)(=O)c1cccc2c(NC(=O)[C@H](Cc3ccccc3)NC(=O)c3ccccc3)cccc12", "note": "[AV-11324–5, (S)-N-(1-((5-(N-isopropylsulfamoyl)naphthalen-1-yl)amino)-1-oxo-3-phenylpropan-2-yl)benzamide]", "values": [{"measurement": "IC50", "setting": "[8]", "value": "275 ± 70", "unit": "nM"}]}
{"smiles": "O=c1ccc(-c2noc(Cc3cccc(Cl)c3)n2)c[nH]1", "note": "[AV-11324–75, 5-(5-(3-chlorobenzyl)-1,2,4-oxadiazol-3-yl)pyridin-2(1H)-one]", "values": [{"measurement": "IC50", "setting": "[5]; [15]", "value": "176 ± 73", "unit": "nM"}, {"measurement": "blockage of USP28 labeling by covalent probe (western blot)", "setting": "[7]", "value": "good dose-dependent inhibition and prevention of probe labeling"}]}
{"smiles": "OCCNCc1cc(Br)ccc1OCc1ccc(F)c(C(F)(F)F)c1", "note": "[AZ1]", "values": [{"measurement": "blockage of probe labeling of USP25", "setting": "[9]", "value": "strongly blocked labeling of USP25"}, {"measurement": "blockage of probe labeling of USP28", "setting": "[6]", "value": "little impact on USP28"}, {"measurement": "activity toward other DUBs detected", "setting": "[10]", "value": "did not exhibit activity toward any other DUBs"}]}
{"smiles": "COc1ccc(C(=O)COC(=O)c2ccccc2NS(=O)(=O)c2ccc(O)c([N+](=O)[O-])c2)cc1", "note": "[Compound Z56965384]", "values": [{"measurement": "inhibition of off-target DUB USP8", "setting": "[11]", "value": "confirmed inhibition"}, {"measurement": "IC50", "setting": "[12]", "value": "26600 ± 4690", "unit": "nM"}, {"measurement": "increase in IC50 value with Ubiquitin-AMC versus Ub-Rho", "setting": "[13]", "value": "3–10 fold"}, {"measurement": "increase in IC50 value with Ubiquitin-AMC versus Ub-Rho", "setting": "[14]", "value": "3–10 fold"}]}
{"smiles": "CCCc1nc2sc3c(NCCc4ccc(OC)c(OC)c4)ncnc3c2c2c1CCC2", "note": "[bin-01–07-07, N-(3,4-dimethoxyphenethyl)-4-propyl-2,3-dihydro-1H-cyclopenta[4’,5’]pyrido[3’,2’:4,5]thieno[3,2-d]pyrimidin-7-amine]", "values": [{"measurement": "IC50", "setting": "[5]; IC50, USP28", "value": "≤ 100", "unit": "nM"}, {"measurement": "IC50", "setting": "[5]; [15]", "value": "46 ± 17", "unit": "nM"}, {"measurement": "potency relative to AZ1", "setting": "[5]", "value": "approximately 10 fold"}, {"measurement": "blockage of probe labeling of USP28", "setting": "[6]", "value": "strong inhibition of USP28"}, {"measurement": "blockage of USP28 labeling by covalent probe (western blot)", "setting": "[7]", "value": "good dose-dependent inhibition and prevention of probe labeling"}]}
